Data on 6 compounds can be found in BindingDB's records for doi:10.1021/acs.jmedchem.5b01723 (Uppsala University, 2016).

In experiment [1] the target is T1, Carbonic anhydrase 12 (Homo sapiens, UniProt O43570). The experiment is described as follows: Binding affinity to human recombinant CA12 catalytic domain assessed as dissociation rate constant after 30 secs by surface plasmon resonance assay. (SPR reads the build-up and loss of mass on a sensor chip optically.)
The target in experiment [2] is T2, Carbonic anhydrase 7 (Homo sapiens, UniProt P43166). The experiment can be described thus: Binding affinity to human recombinant CA7 assessed as dissociation rate constant after 30 secs by surface plasmon resonance assay.
T2 sequence (P43166 whole entry, the tested form may be a part): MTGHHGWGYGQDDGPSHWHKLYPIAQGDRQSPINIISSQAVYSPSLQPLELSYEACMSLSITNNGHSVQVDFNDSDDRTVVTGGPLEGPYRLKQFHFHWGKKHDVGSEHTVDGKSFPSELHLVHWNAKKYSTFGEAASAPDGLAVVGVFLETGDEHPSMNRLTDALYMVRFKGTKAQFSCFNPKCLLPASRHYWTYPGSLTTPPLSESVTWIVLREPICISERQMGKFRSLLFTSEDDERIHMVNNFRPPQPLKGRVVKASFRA
Experiment [3] has as its target T1, Carbonic anhydrase 12. The experiment is described as follows: Binding affinity to human recombinant CA12 catalytic domain assessed as association rate constant after 30 secs by surface plasmon resonance assay. The settings on record: read-out: kon (M-1-s-1).
Experiment [4] has as its target T2, Carbonic anhydrase 7. The experiment is described as follows: Binding affinity to human recombinant CA7 assessed as association rate constant after 30 secs by surface plasmon resonance assay. The settings on record: read-out: kon (M-1-s-1).
The target of experiment [5] is T3, Carbonic anhydrase 2 (Homo sapiens, UniProt P00918). The experiment can be described thus: Binding affinity to human recombinant CA2 expressed in Escherichia coli assessed as dissociation rate constant after 30 secs by surface plasmon resonance assay.
Experiment [6] has as its target T4, Carbonic anhydrase 13 (Homo sapiens, UniProt Q8N1Q1). The experiment can be described thus: Binding affinity to human recombinant CA13 assessed as dissociation rate constant after 30 secs by surface plasmon resonance assay.
Experiment [7] has as its target T4, Carbonic anhydrase 13. The experiment is described as follows: Binding affinity to human recombinant CA13 assessed as association rate constant after 30 secs by surface plasmon resonance assay. The settings on record: read-out: kon (M-1-s-1).
Experiment [8] has as its target T3, Carbonic anhydrase 2. The experiment is described as follows: Binding affinity to human recombinant CA2 expressed in Escherichia coli assessed as association rate constant after 30 secs by surface plasmon resonance assay. The conditions noted are these: read-out: kon (M-1-s-1).
Experiment [9] concerns the target T5, Carbonic anhydrase 1 (Homo sapiens, UniProt P00915). The experiment can be described thus: Binding affinity to human recombinant CA1 expressed in Escherichia coli assessed as dissociation rate constant after 30 secs by surface plasmon resonance assay. The gist of the method: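 CA I immobilized by amine coupling (75 µg mL−1 in 10 mM sodium acetate, pH 5) to about 6000 RU. SPR run at 25 °C in PBST with 2 % DMSO, pH 7.4. Ligand given as 2-fold series, 15.6–2000 nM, at 30 or 90 µL min−1. Association 30 s, dissociation 180 s; sulphanilamide 200 µM regeneration where needed. kd from non-linear fit to one-step binding with mass transport.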

Experiment [10] deals with T5, Carbonic anhydrase 1. The experiment can be described thus: Binding affinity to human recombinant CA1 expressed in Escherichia coli assessed as association rate constant after 30 secs by surface plasmon resonance assay. The gist of the method: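 Full-length enzyme amine-coupled to a carboxymethyl-dextran chip (75 µg/mL in 10 mM sodium acetate pH 5, about 6000 RU). SPR at 25 °C in PBST pH 7.4 with 2% DMSO. Ligands injected as 2-fold series, 15.6–2000 nM, at 30 or 90 µL/min. Association 30 s, dissociation 180 s. Regeneration with 200 µM sulphanilamide. ka from non-linear fit to a one-step binding model with mass transport.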

T1 sequence (O43570 whole entry, the tested form may be a part): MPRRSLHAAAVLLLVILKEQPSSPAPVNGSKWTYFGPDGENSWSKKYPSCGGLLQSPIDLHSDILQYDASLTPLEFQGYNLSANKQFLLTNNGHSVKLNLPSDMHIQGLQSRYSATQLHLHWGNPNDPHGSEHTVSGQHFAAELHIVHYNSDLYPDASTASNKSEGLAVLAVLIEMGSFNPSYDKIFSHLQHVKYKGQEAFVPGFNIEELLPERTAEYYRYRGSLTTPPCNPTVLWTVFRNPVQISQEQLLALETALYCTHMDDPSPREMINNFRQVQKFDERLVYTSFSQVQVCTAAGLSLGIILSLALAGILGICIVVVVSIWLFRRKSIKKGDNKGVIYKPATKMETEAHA
T5 sequence (P00915 whole entry): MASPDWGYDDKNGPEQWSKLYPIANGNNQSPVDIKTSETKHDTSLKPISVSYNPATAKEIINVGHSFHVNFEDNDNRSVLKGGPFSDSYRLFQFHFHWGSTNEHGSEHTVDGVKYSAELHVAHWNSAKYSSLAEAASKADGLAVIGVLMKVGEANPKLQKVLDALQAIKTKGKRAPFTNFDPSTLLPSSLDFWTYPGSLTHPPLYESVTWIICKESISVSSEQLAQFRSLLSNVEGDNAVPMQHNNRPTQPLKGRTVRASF
T4 sequence (Q8N1Q1 whole entry): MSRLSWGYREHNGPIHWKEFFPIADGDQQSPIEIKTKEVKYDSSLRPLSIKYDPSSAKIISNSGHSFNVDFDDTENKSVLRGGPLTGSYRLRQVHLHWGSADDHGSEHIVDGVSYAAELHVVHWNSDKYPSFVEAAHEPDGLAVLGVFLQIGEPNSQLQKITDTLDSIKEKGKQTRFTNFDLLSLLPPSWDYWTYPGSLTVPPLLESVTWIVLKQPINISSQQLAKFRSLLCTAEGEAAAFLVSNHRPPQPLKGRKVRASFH

Broadly, the koff is the rate constant with which the complex falls apart. One may read the kon as the rate constant with which the complex forms. With `CCCSc1c(F)c(F)c(S(N)(=O)=O)c(NC2CCCCCCC2)c1F` [carbonic anhydrase (CA) inhibitors, benzenesulphonamide ligand, 12], the koff on Carbonic anhydrase 12 [1] is 0.05 s⁻¹; on Carbonic anhydrase 7 [2] it was 0.01 s⁻¹. Further, the kon at Carbonic anhydrase 12 [3] was 130000 M⁻¹ s⁻¹; at Carbonic anhydrase 7 [4] it was 20000 M⁻¹ s⁻¹.
As for `CCCS(=O)(=O)c1c(F)c(F)c(S(N)(=O)=O)c(F)c1NC1CCCCCCC1` [carbonic anhydrase (CA) inhibitors, benzenesulphonamide ligand, 13], the koff turned out to be 0.0087 s⁻¹ on Carbonic anhydrase 2 [5], 0.002 s⁻¹ at Carbonic anhydrase 7 [2] and 0.0079 s⁻¹ on Carbonic anhydrase 13 [6]. Further, the kon on Carbonic anhydrase 13 [7] was determined as 510000 M⁻¹ s⁻¹; on Carbonic anhydrase 2 [8] it was 86000 M⁻¹ s⁻¹; at Carbonic anhydrase 7 [4], 49000 M⁻¹ s⁻¹.
For the compound `CNc1c(F)c(S(N)(=O)=O)c(F)c(F)c1S(=O)(=O)CCc1ccccc1` [carbonic anhydrase (CA) inhibitors, benzenesulphonamide ligand, 14], the koff on Carbonic anhydrase 2 [5] worked out at 0.0082 s⁻¹; at Carbonic anhydrase 1 [9], 0.01 s⁻¹; at Carbonic anhydrase 12 [1], 0.14 s⁻¹; at Carbonic anhydrase 7 [2], 0.013 s⁻¹. Besides, the kon on Carbonic anhydrase 2 [8] is 1.3e+06 M⁻¹ s⁻¹; on Carbonic anhydrase 12 [3] it was 1.5e+06 M⁻¹ s⁻¹; at Carbonic anhydrase 1 [10] it was 390000 M⁻¹ s⁻¹; at Carbonic anhydrase 7 [4] it was 290000 M⁻¹ s⁻¹.
Turning to `CC(C)(C)Nc1c(F)c(S(N)(=O)=O)c(F)c(F)c1S(=O)(=O)CCc1ccccc1` [carbonic anhydrase (CA) inhibitors, benzenesulphonamide ligand, 15], the koff on Carbonic anhydrase 12 [1] came to 0.011 s⁻¹. In addition, the kon at Carbonic anhydrase 12 [3] was 180000 M⁻¹ s⁻¹.
Regarding `COc1ccc(CNc2c(F)c(F)c(F)c(F)c2S(N)(=O)=O)cc1` [carbonic anhydrase (CA) inhibitors, benzenesulphonamide ligand, 15], the koff at Carbonic anhydrase 2 [5] is 0.026 s⁻¹; at Carbonic anhydrase 1 [9] it was 0.0066 s⁻¹; at Carbonic anhydrase 7 [2] it was 0.14 s⁻¹; on Carbonic anhydrase 13 [6] it was 0.022 s⁻¹. Also, the kon is 100000 M⁻¹ s⁻¹ at Carbonic anhydrase 13 [7], 390000 M⁻¹ s⁻¹ at Carbonic anhydrase 2 [8], 110000 M⁻¹ s⁻¹ on Carbonic anhydrase 1 [10] and 30000 M⁻¹ s⁻¹ on Carbonic anhydrase 7 [4].
As to `NS(=O)(=O)c1c(F)c(F)c(N2CCCCC2)c(F)c1F` [carbonic anhydrase (CA) inhibitors, benzenesulphonamide ligand, 16], the koff is 0.0093 s⁻¹ on Carbonic anhydrase 2 [5], 0.041 s⁻¹ at Carbonic anhydrase 12 [1], 0.071 s⁻¹ on Carbonic anhydrase 7 [2] and 0.011 s⁻¹ at Carbonic anhydrase 13 [6]. Further, the kon at Carbonic anhydrase 13 [7] stood at 920000 M⁻¹ s⁻¹; at Carbonic anhydrase 2 [8], 1.4e+06 M⁻¹ s⁻¹; on Carbonic anhydrase 12 [3], 880000 M⁻¹ s⁻¹; on Carbonic anhydrase 7 [4], 2.6e+06 M⁻¹ s⁻¹.
